Data reported in ChEMBL document CHEMBL3046951, “Volatile constituents from the leaves of Callicarpa japonica Thunb. and their antibacterial activities” (2004).

Legend:
Type in all cases: functional
Staphylococcus aureus [1] = test: Antimicrobial activity against Staphylococcus aureus ATCC 25923 assessed as growth inhibition rate at 25.52 mg/l after 72 hr by spectrophotometry; conditions: ATCC 25923, 72 h, read-out: GI
Bacillus cereus [2] = test: Antimicrobial activity against Bacillus cereus ATCC 11778 assessed as growth inhibition rate at 67.88 mg/l after 72 hr by spectrophotometry; conditions: ATCC 11778, 72 h, read-out: GI
Method in brief: (§1)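 Pure volatile compounds (purity >95%; one at 90%) were tested against B. cereus ATCC 11778. The strain was grown at 30 °C in nutrient broth for 24 h, then subcultured for 18 h. Optical density was read in a Bioscreen C every 24 h for 72 h, with 10% Tween 80 as the control.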

Staphylococcus aureus [3] = test: Antimicrobial activity against Staphylococcus aureus ATCC 25923 assessed as growth inhibition rate at 339.32 mg/l after 72 hr by spectrophotometry; conditions: ATCC 25923, 72 h, read-out: GI
Vibrio parahaemolyticus [4] = test: Antimicrobial activity against Vibrio parahaemolyticus ATCC 33844 assessed as growth inhibition rate at 678.64 mg/l after 72 hr by spectrophotometry; conditions: ATCC 33844, 72 h, read-out: GI
Listeria monocytogenes [5] = test: Antimicrobial activity against Listeria monocytogenes ATCC 19111 assessed as growth inhibition rate at 67.88 mg/l after 72 hr by spectrophotometry; conditions: ATCC 19111, 72 h, read-out: GI
Method in brief: (§2)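 L. monocytogenes was grown at 30 °C in tryptic soy broth, subcultured for 18 h, and exposed to pure volatile compounds (>95% purity). Growth was followed by Bioscreen C optical density every 24 h for 72 h against a 10% Tween 80 control.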

Listeria monocytogenes [6] = test: Antimicrobial activity against Listeria monocytogenes ATCC 19111 assessed as growth inhibition rate at 25.52 mg/l after 72 hr by spectrophotometry; conditions: ATCC 19111, 72 h, read-out: GI; method in brief: as §2
Vibrio parahaemolyticus [7] = test: Antimicrobial activity against Vibrio parahaemolyticus ATCC 33844 assessed as growth inhibition rate at 67.88 mg/l after 72 hr by spectrophotometry; conditions: ATCC 33844, 72 h, read-out: GI
Listeria monocytogenes [8] = test: Antimicrobial activity against Listeria monocytogenes ATCC 19111 assessed as growth inhibition rate at 339.32 mg/l after 72 hr by spectrophotometry; conditions: ATCC 19111, 72 h, read-out: GI; method in brief: as §2
Vibrio parahaemolyticus [9] = test: Antimicrobial activity against Vibrio parahaemolyticus ATCC 33844 assessed as growth inhibition rate at 339.32 mg/l after 72 hr by spectrophotometry; conditions: ATCC 33844, 72 h, read-out: GI
Salmonella typhimurium [10] = test: Antimicrobial activity against Salmonella enterica subsp. enterica serovar Typhimurium ATCC 14028 assessed as growth inhibition rate at 67.88 mg/l after 72 hr by spectrophotometry; conditions: ATCC 14028, 72 h, read-out: GI
Escherichia coli [11] = test: Antimicrobial activity against Escherichia coli O157:H7 ATCC 43894 assessed as growth inhibition rate at 135.68 mg/l after 72 hr by spectrophotometry; conditions: O157:H7 ATCC 43894, 72 h, read-out: GI
Bacillus cereus [12] = test: Antimicrobial activity against Bacillus cereus ATCC 11778 assessed as growth inhibition rate at 339.32 mg/l after 72 hr by spectrophotometry; conditions: ATCC 11778, 72 h, read-out: GI; method in brief: as §1
Bacillus cereus [13] = test: Antimicrobial activity against Bacillus cereus ATCC 11778 assessed as growth inhibition rate at 12.48 mg/l after 72 hr by spectrophotometry; conditions: ATCC 11778, 72 h, read-out: GI; method in brief: as §1
Bacillus cereus [14] = test: Antimicrobial activity against Bacillus cereus ATCC 11778 assessed as growth inhibition rate at 135.68 mg/l after 72 hr by spectrophotometry; conditions: ATCC 11778, 72 h, read-out: GI; method in brief: as §1
Listeria monocytogenes [15] = test: Antimicrobial activity against Listeria monocytogenes ATCC 19111 assessed as growth inhibition rate at 12.48 mg/l after 72 hr by spectrophotometry; conditions: ATCC 19111, 72 h, read-out: GI; method in brief: as §2
Vibrio parahaemolyticus [16] = test: Antimicrobial activity against Vibrio parahaemolyticus ATCC 33844 assessed as growth inhibition rate at 12.48 mg/l after 72 hr by spectrophotometry; conditions: ATCC 33844, 72 h, read-out: GI
Staphylococcus aureus [17] = test: Antimicrobial activity against Staphylococcus aureus ATCC 25923 assessed as growth inhibition rate at 135.68 mg/l after 72 hr by spectrophotometry; conditions: ATCC 25923, 72 h, read-out: GI
Escherichia coli [18] = test: Antimicrobial activity against Escherichia coli O157:H7 ATCC 43894 assessed as growth inhibition rate at 678.64 mg/l after 72 hr by spectrophotometry; conditions: O157:H7 ATCC 43894, 72 h, read-out: GI
Method in brief: (§3)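 Authentic volatiles (>95% purity; 2,4-heptadienal 90%) tested against 18 h subcultures. Growth media: E. coli O157:H7 and S. aureus in tryptic soy broth at 37 °C; L. monocytogenes in tryptic soy broth at 30 °C; V. parahaemolyticus in tryptic soy broth + 3% NaCl at 37 °C; S. typhimurium in nutrient broth at 30 °C. Bioscreen C OD every 24 h for 72 h versus 10% Tween 80 control.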

Escherichia coli [19] = test: Antimicrobial activity against Escherichia coli O157:H7 ATCC 43894 assessed as growth inhibition rate at 12.48 mg/l after 72 hr by spectrophotometry; conditions: O157:H7 ATCC 43894, 72 h, read-out: GI
Salmonella typhimurium [20] = test: Antimicrobial activity against Salmonella enterica subsp. enterica serovar Typhimurium ATCC 14028 assessed as growth inhibition rate at 678.64 mg/l after 72 hr by spectrophotometry; conditions: ATCC 14028, 72 h, read-out: GI
Bacillus cereus [21] = test: Antimicrobial activity against Bacillus cereus ATCC 11778 assessed as growth inhibition rate at 678.64 mg/l after 72 hr by spectrophotometry; conditions: ATCC 11778, 72 h, read-out: GI; method in brief: as §1
Staphylococcus aureus [22] = test: Antimicrobial activity against Staphylococcus aureus ATCC 25923 assessed as growth inhibition rate at 12.48 mg/l after 72 hr by spectrophotometry; conditions: ATCC 25923, 72 h, read-out: GI
Listeria monocytogenes [23] = test: Antimicrobial activity against Listeria monocytogenes ATCC 19111 assessed as growth inhibition rate at 678.64 mg/l after 72 hr by spectrophotometry; conditions: ATCC 19111, 72 h, read-out: GI
Method in brief: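 Pure volatile compounds (>95% purity) tested on Listeria monocytogenes ATCC 19111 in tryptic soy broth at 30 °C. Inoculum: 24 h culture subcultured (0.1 mL into 9.9 mL broth) and grown 18 h. Growth followed by Bioscreen C optical density every 24 h for 72 h against a 10% Tween 80 control.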

Salmonella typhimurium [24] = test: Antimicrobial activity against Salmonella enterica subsp. enterica serovar Typhimurium ATCC 14028 assessed as growth inhibition rate at 12.48 mg/l after 72 hr by spectrophotometry; conditions: ATCC 14028, 72 h, read-out: GI
Method in brief: (§4)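 Salmonella Typhimurium ATCC 14028 grown in nutrient broth at 30 °C, precultured 24 h, then subcultured 1:100 for 18 h before testing. Single volatile compounds (>95% pure) were added. OD was read every 24 h over 72 h in a Bioscreen C, with 10% Tween 80 as the comparison control.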

Escherichia coli [25] = test: Antimicrobial activity against Escherichia coli O157:H7 ATCC 43894 assessed as growth inhibition rate at 339.32 mg/l after 72 hr by spectrophotometry; conditions: O157:H7 ATCC 43894, 72 h, read-out: GI
Staphylococcus aureus [26] = test: Antimicrobial activity against Staphylococcus aureus ATCC 25923 assessed as growth inhibition rate at 678.64 mg/l after 72 hr by spectrophotometry; conditions: ATCC 25923, 72 h, read-out: GI
Escherichia coli [27] = test: Antimicrobial activity against Escherichia coli O157:H7 ATCC 43894 assessed as growth inhibition rate at 25.52 mg/l after 72 hr by spectrophotometry; conditions: O157:H7 ATCC 43894, 72 h, read-out: GI
Salmonella typhimurium [28] = test: Antimicrobial activity against Salmonella enterica subsp. enterica serovar Typhimurium ATCC 14028 assessed as growth inhibition rate at 339.32 mg/l after 72 hr by spectrophotometry; conditions: ATCC 14028, 72 h, read-out: GI; method in brief: as §4
Staphylococcus aureus [29] = test: Antimicrobial activity against Staphylococcus aureus ATCC 25923 assessed as growth inhibition rate at 67.88 mg/l after 72 hr by spectrophotometry; conditions: ATCC 25923, 72 h, read-out: GI
Salmonella typhimurium [30] = test: Antimicrobial activity against Salmonella enterica subsp. enterica serovar Typhimurium ATCC 14028 assessed as growth inhibition rate at 135.68 mg/l after 72 hr by spectrophotometry; conditions: ATCC 14028, 72 h, read-out: GI; method in brief: as §4
Vibrio parahaemolyticus [31] = test: Antimicrobial activity against Vibrio parahaemolyticus ATCC 33844 assessed as growth inhibition rate at 25.52 mg/l after 72 hr by spectrophotometry; conditions: ATCC 33844, 72 h, read-out: GI
Escherichia coli [32] = test: Antimicrobial activity against Escherichia coli O157:H7 ATCC 43894 assessed as growth inhibition rate at 67.88 mg/l after 72 hr by spectrophotometry; conditions: O157:H7 ATCC 43894, 72 h, read-out: GI; method in brief: as §3
Bacillus cereus [33] = test: Antimicrobial activity against Bacillus cereus ATCC 11778 assessed as growth inhibition rate at 25.52 mg/l after 72 hr by spectrophotometry; conditions: ATCC 11778, 72 h, read-out: GI; method in brief: as §1
Salmonella typhimurium [34] = test: Antimicrobial activity against Salmonella enterica subsp. enterica serovar Typhimurium ATCC 14028 assessed as growth inhibition rate at 25.52 mg/l after 72 hr by spectrophotometry; conditions: ATCC 14028, 72 h, read-out: GI; method in brief: as §4
Vibrio parahaemolyticus [35] = test: Antimicrobial activity against Vibrio parahaemolyticus ATCC 33844 assessed as growth inhibition rate at 135.68 mg/l after 72 hr by spectrophotometry; conditions: ATCC 33844, 72 h, read-out: GI
Listeria monocytogenes [36] = test: Antimicrobial activity against Listeria monocytogenes ATCC 19111 assessed as growth inhibition rate at 135.68 mg/l after 72 hr by spectrophotometry; conditions: ATCC 19111, 72 h, read-out: GI; method in brief: as §2

For `C=C[C@H](O)CCCCC`, the inhibition of growth at 25.52 µg/mL (Staphylococcus aureus [1]) was 6.6%, the inhibition of growth at 67.88 µg/mL (Bacillus cereus [2]) was 4.2% and the inhibition of growth at 339.32 µg/mL (Staphylococcus aureus [3]) was 50.2%. For the same compound, the inhibition of growth at 678.64 µg/mL (Vibrio parahaemolyticus [4]) was 98.8%, the inhibition of growth at 67.88 µg/mL (Listeria monocytogenes [5]) was 5% and the inhibition of growth at 25.52 µg/mL (Listeria monocytogenes [6]) was 6.7%. It also gave an inhibition of growth at 67.88 µg/mL (Vibrio parahaemolyticus [7]) of 13.5%, an inhibition of growth at 339.32 µg/mL (Listeria monocytogenes [8]) of 27.3% and an inhibition of growth at 339.32 µg/mL (Vibrio parahaemolyticus [9]) of 90.4%. It also gave an inhibition of growth at 67.88 µg/mL (Salmonella typhimurium [10]) of 17.7%, an inhibition of growth at 135.68 µg/mL (Escherichia coli [11]) of 8.9% and an inhibition of growth at 339.32 µg/mL (Bacillus cereus [12]) of 54.6%. The inhibition of growth at 12.48 µg/mL (Bacillus cereus [13]) was 0%, the inhibition of growth at 135.68 µg/mL (Bacillus cereus [14]) was 7.6% and the inhibition of growth at 12.48 µg/mL (Listeria monocytogenes [15]) was 5.4%. For the same compound, the inhibition of growth at 12.48 µg/mL (Vibrio parahaemolyticus [16]) was 11.1%, the inhibition of growth at 135.68 µg/mL (Staphylococcus aureus [17]) was 8.7% and the inhibition of growth at 678.64 µg/mL (Escherichia coli [18]) was 96.5%. The inhibition of growth at 12.48 µg/mL (Escherichia coli [19]) was 8.3%, the inhibition of growth at 678.64 µg/mL (Salmonella typhimurium [20]) was 98.4% and the inhibition of growth at 678.64 µg/mL (Bacillus cereus [21]) was 90.8%. For the same compound, the inhibition of growth at 12.48 µg/mL (Staphylococcus aureus [22]) was 3.6%, the inhibition of growth at 678.64 µg/mL (Listeria monocytogenes [23]) was 39.8% and the inhibition of growth at 12.48 µg/mL (Salmonella typhimurium [24]) was 18.2%. For the same compound, the inhibition of growth at 339.32 µg/mL (Escherichia coli [25]) was 87.2%, the inhibition of growth at 678.64 µg/mL (Staphylococcus aureus [26]) was 80.6% and the inhibition of growth at 25.52 µg/mL (Escherichia coli [27]) was 6.3%. For the same compound, the inhibition of growth at 339.32 µg/mL (Salmonella typhimurium [28]) was 79.1%, the inhibition of growth at 67.88 µg/mL (Staphylococcus aureus [29]) was 5.7% and the inhibition of growth at 135.68 µg/mL (Salmonella typhimurium [30]) was 25.4%. The inhibition of growth at 25.52 µg/mL (Vibrio parahaemolyticus [31]) was 14.3%, the inhibition of growth at 67.88 µg/mL (Escherichia coli [32]) was 7.9% and the inhibition of growth at 25.52 µg/mL (Bacillus cereus [33]) was 0%. It also gave an inhibition of growth at 25.52 µg/mL (Salmonella typhimurium [34]) of 16.7%, an inhibition of growth at 135.68 µg/mL (Vibrio parahaemolyticus [35]) of 21.5% and an inhibition of growth at 135.68 µg/mL (Listeria monocytogenes [36]) of 8.2%.
